Sampled rows, rich in hits. Any-hit rate of the full collection: about 1.8%.
M5 ag: agonists of human muscarinic M5 receptor (CHRM5); CHO-K1 hM5 cells, Fluo-8 calcium fluorescence; 0% DMSO wells, 100% maximal acetylcholine response; activation, % at 3 µM; 360,000 compounds, 0.19% hits;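 active means activation above the run's mean over test compounds plus 3 SD, cut at about 23% in these data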;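 further: signal is peak over basal fluorescence ratio across the kinetic read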
CHRM4 agonist: agonists of human muscarinic M4 receptor (CHRM4); P08173; CHO-K1 hM4/Gqi5, Fluo-8 calcium fluorescence; vehicle 0%, full acetylcholine response 100%; activation, % at 3 µM; 360,000 compounds, 0.14% hits; AID 624127;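 active means activation above the run mean over all test wells plus 3 SD, cut at about 32% in these data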;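 further: peak over basal fluorescence ratio per well then scaled between controls; 0% = DMSO wells and 100% = acetylcholine at EC100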
Target sequence (P08173 whole entry, looked up): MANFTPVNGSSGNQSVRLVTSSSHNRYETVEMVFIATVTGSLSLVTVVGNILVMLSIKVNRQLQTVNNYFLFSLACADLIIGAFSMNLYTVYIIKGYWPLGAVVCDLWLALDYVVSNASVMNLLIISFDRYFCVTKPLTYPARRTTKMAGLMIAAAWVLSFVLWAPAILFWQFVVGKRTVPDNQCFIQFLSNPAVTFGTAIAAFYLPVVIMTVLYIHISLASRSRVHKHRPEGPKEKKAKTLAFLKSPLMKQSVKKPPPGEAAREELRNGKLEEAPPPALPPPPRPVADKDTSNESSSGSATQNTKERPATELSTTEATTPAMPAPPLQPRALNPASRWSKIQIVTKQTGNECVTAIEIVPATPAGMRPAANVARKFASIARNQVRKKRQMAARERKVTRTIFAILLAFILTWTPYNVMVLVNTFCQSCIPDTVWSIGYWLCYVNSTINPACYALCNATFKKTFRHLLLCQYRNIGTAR
CHRM4 antagonist: antagonists of human muscarinic M4 receptor (CHRM4). P08173. CHO-hM4 cells, ACh EC80, Fluo-8 calcium fluorescence. inhibition, % at 3 µM. 360,000 compounds, 0.73% hits;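 active means inhibition above its plate's cutoff, the mean inhibition of sample wells plus 3 SD, cut at about 27% in these data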;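 further: 0% = acetylcholine EC80 with DMSO and 100% = DMSO without agonist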
CHRM5 antagonist: blocks acetylcholine activation of human M5 receptor. CHO-hM5 cells, Fluo-8 calcium fluorescence, ACh EC80. inhibition, % at 3 µM. 360,000 compounds, 0.59% hits. AID 624040;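 active means inhibition above a per-plate cutoff, the mean of that plate's test compounds plus 3 SD, cut at about 27% in these data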;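 further: 0% = acetylcholine EC80 with DMSO and 100% = DMSO without agonist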
M4 PAM: potentiates acetylcholine response at human M4 receptor; activation, % at 3 µM; 360,000 compounds, 0.4% hits; CHO-K1 hM4/Gqi5, Fluo-8 calcium fluorescence, ACh EC20; 0% = ACh EC20, 100% = maximal ACh;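 active means activation above its plate's cutoff, the mean activation of sample wells plus 3 SD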
CHRM5 PAM: CHRM5 positive allosteric modulation | P08912 | CHO-K1 hM5, Fluo-8 calcium, ACh EC20 PAM; 0% = ACh EC20, 100% = ACh EC100 | activation, % at 3 µM | 360,000 compounds, 0.3% hits | AID 624038;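 active means activation above the run cutoff, the mean activation of all test compounds plus 3 SD, cut at about 18% in these data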
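Measured by: Fluo-8 calcium fluorescence; material: human M5 receptor in CHO-K1 cells; schedule: Post-acetylcholine fluorescence recording 140 s; benchmarks: low control EC20 acetylcholine (0%), high control EC100 acetylcholine (100%); read-out: Max/basal fluorescence ratio as % of EC20–EC100 ACh window; compound: single dose, 3 µM nominal final test concentration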
An asterisk follows results filed as active; ! = a repeat was not active.

SMILES	M5 ag	CHRM4 agonist	CHRM4 antagonist	CHRM5 antagonist	M4 PAM	CHRM5 PAM
CCOc1ccc(NS(=O)(=O)c2cc(OCC(N)=O)c(C)cc2Cl)cc1	4	2	4	6	27*	7
COC(=O)CSc1nnc([C@H](Cc2ccccc2)NC(=O)OC(C)(C)C)o1	-3	3	-10	3	-6	-2
CCOc1ccccc1NC(=O)c1cc(C(=O)Nc2ccccc2OCC)cc(N2C(=O)CCC2=O)c1	-1	9	3	29*	-9	-17
O=C(COc1ccc(Cl)cc1)Nc1ncc([N+](=O)[O-])s1	4	13	2	31*	-6	-20
O=C1Nc2ccc(Br)cc2/C1=C/C(=O)c1ccc2c(c1)OCO2	34*	5	47*	22	-29	4
CCCCN(C(=O)Cc1ccc2c(c1)OCCO2)c1c(N)n(CC(C)C)c(=O)[nH]c1=O	6	2	-4	5	4	-1
Cc1n(Cc2ccccc2)c2ccccc2[n+]1Cc1ccccc1	-17	1	9	28*	-13	-11
COCCNc1oc(COc2cccc(C)c2)nc1C#N	-3	0	-10	8	4	24*
CN(C(=O)c1ccc(NC(=O)Cc2cccc(NC(=O)C3CCCN(C(=O)C4CCC4)C3)c2)cc1)C1CCCC1 (stereo unspecified)	-4	0	-1	6	8	9
O=C(Nc1ccc(S(=O)(=O)Nc2cnc3ccccc3n2)cc1)c1ccc(Cl)c([N+](=O)[O-])c1	-2	-1	1	3	-4	7
CC(=O)NS(=O)(=O)c1ccc(NC(=O)CSc2ccc(C)cc2)cc1	-1	2	-12	-8	19*	3
CCn1c(SCC(=O)NC2CC2)nnc1C(C)Oc1ccccc1 (stereo unspecified)	-2	1	0	2	1	2
CSc1cccc(NS(=O)(=O)c2cn(C)cn2)c1	-5	1	-4	21	-3	-3
COC(=O)c1ccc(/C=C/C(=O)OCC(=O)Nc2sccc2C(N)=O)cc1	7	23	45*	27*	-9	-35
Fc1ccc(N2CCN(Cc3cn[nH]c3-c3ccccc3)CC2)cc1	7	1	-3	4	-7	-3
CC(C)Cn1c(=O)c(C(=O)Nc2ccccc2S(N)(=O)=O)c(O)c2ccccc21	1	0	0	-8	16	15
CCOc1ccccc1NC(=O)C(OC(=O)c1ccc(O)cc1)c1ccccc1 (stereo unspecified)	-1	4	7	29*	-6	-13
COc1cc(NS(=O)(=O)c2ccc(C)cc2)c2ncccc2c1	-6	1	26	22	0	-1
NC(=O)c1c(-c2ccc(Cl)cc2Cl)csc1NC(=O)Cc1ccccc1	0	9	3	38*	-25	-19
Cc1cccc(CS(=O)(=O)c2ncc(Cl)c(C(=O)NCc3ccc4c(c3)OCO4)n2)c1	-4	5	33*	12	-16	1
CCc1ccc2[nH]c(C(=O)Nc3ccc(C)c(F)c3)cc2c1	-2	2	3	18	-4	-2
CCC(C)Sc1cc(-c2nc3ccccn3c2NC2CCCCC2)ccc1OC (stereo unspecified)	-5	5	55*!	14	-9	-19
O=C(NCc1ccco1)c1cccc2c1C(=O)c1ccc(N3CCCC3)cc1S2(=O)=O	20	40*	-10	11	-11	-13
Nc1c(C(=O)NCc2ccc3c(c2)OCO3)c2nc3ccccc3nc2n1CCCN1CCOCC1	0	9	4	13	-1	-2
O=C(CCCN=C1NS(=O)(=O)c2ccccc21)OCC(=O)c1ccccc1	7	4	-11	3	4	-5
Cc1cc(=O)[nH]c2ccc(S(=O)(=O)NC3CCCCC3)cc12	0	3	-2	-10	6	2
Cc1noc(NS(=O)(=O)c2ccc(NC(=O)/C=C/c3ccc(C(C)C)cc3)cc2)c1C	-2	0	-3	0	5	-2
CCN(CC)CCNC(=O)c1ccc(NC(=O)c2ccc(S(=O)(=O)N3CCCCCC3)cc2)cc1	-8	0	-7	8	-4	-6
COc1cc2c(cc1NC(=O)CN1C(=O)NC3(CCc4ccccc43)C1=O)oc1ccccc12 (stereo unspecified)	-1	12	38*	7	3	-6
